# From PubChem BioAssay AID373 (The Scripps Research Institute Molecular Screening Center, 2006)
# About 60 (0.1%) of roughly 60,000 compounds were called active. What follows is part of a selection rich in actives, with near analogues and random picks from the rest. Values without a mark were called inactive.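 Rule for the calls: active = activation above the screen-wide mean plus 3 SD (cut at about 4.5% in these data, passing the limit was not always enough); inactive = the rest, inconclusive results apart.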
# Target: Sphingosine 1-phosphate receptor 3 (Homo sapiens) (UniProt Q99500)
# Sequence (Q99500 whole entry, looked up): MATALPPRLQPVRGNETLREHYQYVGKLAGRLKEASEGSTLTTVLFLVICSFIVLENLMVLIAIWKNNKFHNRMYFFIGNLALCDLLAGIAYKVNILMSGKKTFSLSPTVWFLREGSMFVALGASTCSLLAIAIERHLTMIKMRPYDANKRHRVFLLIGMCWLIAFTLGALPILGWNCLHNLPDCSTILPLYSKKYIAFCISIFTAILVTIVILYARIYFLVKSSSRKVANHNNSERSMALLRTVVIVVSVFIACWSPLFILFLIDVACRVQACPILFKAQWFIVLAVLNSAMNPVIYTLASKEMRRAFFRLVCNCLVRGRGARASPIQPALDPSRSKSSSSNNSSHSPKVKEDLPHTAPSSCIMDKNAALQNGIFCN
# Experiment: human S1P3 receptor agonists, primary screen, cell-based, primary and confirmation, NFAT-BLA reporter (AID 373)
# Details: S1P3 NFAT-BLA reporter cells, agonism, FRET ratio, at 4.5 µM, stronger effect = higher value, relative to 1 µM S1P, basal subtracted
# How it was run: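 Material: Human S1P3 NFAT-BLA reporter CHO cells | Incubation: Overnight plating, 4 h compound 37 °C, 2 h substrate RT | Signal: FRET β-lactamase substrate fluorescence, excitation 405 nm, 460/535 nm emission ratio, background-subtracted | Compound: 4.5 µM final, single dose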
row,SMILES,activation [%]
1,CCOc1ccc(CNC(=O)C2CC(=O)N(C3CCCC3)C2)cc1OC (configuration not stated),0.9
2,O=C1CCC(Cc2ccccc2)N1 (configuration not stated),0.3
3,CCCCOc1ccc(-c2nnc(-c3ccco3)o2)cc1,-0.5
4,COC(=O)N1CN(C(=O)OC)CN(C(=O)OC)C1,-0.2
5,COC(=O)CN(c1nc(C)c(Cl)c(OC)n1)S(=O)(=O)c1ccc(C)cc1,-1.1
6,O=C(O)c1ccc(NS(=O)(=O)c2cccc3nsnc23)cc1,-0.5
7,Cn1c(=O)[nH]c(=O)c2c1nc(Br)n2CCCCSc1nc2ccccc2o1,-1.6
8,O=C(NCCN1CCOCC1)c1ccc2c(c1)ncn2C1CCCC1,-0.2
9,COc1cccc(OCC(=O)Nc2ccccc2C(N)=O)c1,-1.1
10,CCOC(=O)N1CCN(C(=O)c2cc3c(-c4ccc(Cl)cc4)nn(C)c3s2)CC1,-1.5
11,Cc1cc(C)c2nc(SCCC#N)nc(C)c2c1,-0.8
12,c1cc(-c2nn[nH]n2)ccc1CN1CCCCC1,-0.2
13,N#CC(C(N)=O)=C1CCC2(CC1)OCCCCO2,-0.6
14,CC(CNC(=O)c1ccc(Br)o1)NC(=O)c1ccc(Br)o1 (configuration not stated),-0.8
15,Cc1ccc(OCC(=O)Nc2ccc(-c3nc4ncccc4o3)cc2)cc1,0.4
16,O=c1c2ccccc2[nH]c(=S)n1CCN1CCC(=C(c2ccc(F)cc2)c2ccc(F)cc2)CC1,-2.2
17,Cc1cc(NC(=O)CCC(=O)N(c2ccccc2)C(C(=O)NC2CCCC2)c2ccncc2)no1 (configuration not stated),-0.2
18,O=C(OCCO)c1cc(Cl)c(C(=O)OCCO)cc1Cl,-1.2
19,Cc1cccc(NC(=O)C2CCN(S(=O)(=O)c3cccc4cccnc34)CC2)c1,-0.2
20,CN(C)c1ccnc2sc3c(=O)n(Cc4ccccc4)cnc3c12,-1.9
21,CCN1C(=O)/C(=C2\SC(N3CCCCC3)=NC2=O)c2ccccc21,-0.5

row,SMILES,activation [%]
1,COc1ccc2c(c1OC)C(=O)OC2c1c(O)nc(SC)n(-c2ccccc2)c1=O (configuration not stated),-2.9
2,CCc1nnc(NC(=O)c2cccs2)s1,0.7
3,COc1ccc(C(=O)N(CCN2CCOCC2)CC(=O)NC2CCCC2)cc1OC,0.6
4,CCn1c(=O)cc(O)c2ccccc21,0.7
5,CCOC(=O)C1=C(C)N=c2s/c(=C\C(=O)OC)c(=O)n2C1c1ccc(OC)cc1 (configuration not stated),-0.8
6,O=C(CCc1ccccc1)Nc1cccc(-c2nnc(-c3ccco3)o2)c1,-0.9
7,CCc1cc(=O)oc2cc(C)cc(OC(C)C(=O)O)c12 (configuration not stated),-0.4
8,COc1ccc(Cn2nnc3c(=O)[nH]c(C4CCN(C(=O)c5ccccc5Cl)CC4)nc32)cc1,-0.1
9,COc1ccc(N2C(=O)C3CCCN3C2c2cccc(OC)c2)cc1 (configuration not stated),-0.5
10,Cc1ccc(C(=O)Nc2nnc(-c3cccs3)s2)cc1C,-0.6
11,COc1ccccc1NC(=O)CN1CCN(S(=O)(=O)c2ccc(Br)cc2)CC1,-0.8
12,Cc1ccc(C(C(=O)NCc2ccco2)N(CC2CCCO2)C(=O)Cn2nnc3ccccc32)cc1 (configuration not stated),-0.7
13,CC1CCN(Cc2nc3c(c(=O)n(C)c(=O)n3C)n2Cc2cccc3ccccc23)CC1,-0.5
14,COC(=O)Cn1c(=NC(=O)CSCC(=O)Nc2cc(C)on2)sc2ccccc21,-0.5
15,COC(=O)c1c(-c2ccc(C)cc2)csc1N,-0.4
16,CCOC(=O)N1CCN(CC(=O)c2ccc3c(c2)CCN3)CC1,0
17,CC(C)(C)c1ccc(NC(=O)NCc2ccco2)cc1,-0.2
18,CC(=O)CCS(=O)(=O)c1ccc(C)c(C)c1,-3
19,COC(=O)c1ccc(CSc2nncn2C)cc1,-1.1
20,CCn1cc(C(=O)NCC2CCCO2)c(=O)c2cc(S(=O)(=O)N3CCCCC3)ccc21 (configuration not stated),-0.3
21,O=c1oc2c(CN3CCCCC3)c(O)ccc2c2c1CCCCC2,-1
